Compound activity as filed in PubChem BioAssay.
A selection: hits, their analogues and other compounds. The true share with any hit is near 4.5%.
GPR7 antagonist – antagonists of human GPR7 (neuropeptides B/W receptor 1). GPR7-expressing cells, fluorescence antagonist assay. 290,000 compounds, 1.1% hits. inhibition, % at 4.4 µM; in the data active = inhibition above about 16%, passing the limit was not always enough;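 note: cells stimulated with the agonist NPW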
OX1R antag-1 – OX1R (human) antagonism | O43613 | 330,000 compounds, 1.8% hits | OX1R-expressing cells, FRET antagonist read-out | inhibition, % at 6.6 µM | AID 485270; in the data active = inhibition mostly above about 38%, no sharp cut-off; inactive = mostly below about 40%
Target sequence (O43613 whole entry, looked up): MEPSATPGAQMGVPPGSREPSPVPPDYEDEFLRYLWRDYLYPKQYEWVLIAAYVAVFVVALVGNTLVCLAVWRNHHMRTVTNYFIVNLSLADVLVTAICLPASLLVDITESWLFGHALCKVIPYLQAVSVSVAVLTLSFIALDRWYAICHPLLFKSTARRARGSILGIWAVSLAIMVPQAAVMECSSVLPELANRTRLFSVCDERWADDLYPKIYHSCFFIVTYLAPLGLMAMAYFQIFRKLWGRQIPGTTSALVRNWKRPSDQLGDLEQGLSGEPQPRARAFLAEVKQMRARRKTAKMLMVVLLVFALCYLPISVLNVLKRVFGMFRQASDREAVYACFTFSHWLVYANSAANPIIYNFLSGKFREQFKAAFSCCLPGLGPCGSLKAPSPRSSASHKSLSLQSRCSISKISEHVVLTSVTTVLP
OX1R antag-2 – antagonists of human orexin 1 receptor; inhibition, % at 5 µM; 330,000 compounds, 0.43% hits; O43613; CHO/OX1R cells, Fluo-8 calcium fluorescence, orexin A;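 active = inhibition above its plate's threshold, mean inhibition of all tested compounds on the plate plus 3 SD, cut at about 37% in these data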
TAAR1 agonist – agonists of human TAAR1; Q96RJ0; CHO RD-HGA16 TAAR1, Fluo-8 calcium fluorescence; vehicle wells 0%, saturating PEA agonist 100%; activation, % at 3 µM; 360,000 compounds, 0.99% hits; AID 624467;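 active = activation above the mean activation of all test compounds in the run plus 3 SD, cut at about 38% in these data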
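System: CHO RD-HGA16 cells carrying human TAAR1 plus Gα16; Incubation: 17-24 h seeding, 75 min 37 °C dye, 30 min RT; Measured by: Fluo-8 fluorescence, 5 s baseline then 140 s kinetic read; Control set: DMSO and PEA EC100; Replication: single well for each compound.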
TAAR1 antagonist – human TAAR1 antagonism | Q96RJ0 | CHO RD-HGA16 TAAR1, Fluo-8 calcium fluorescence, antagonist | inhibition, % at 3 µM | 360,000 compounds, 1.5% hits;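 active = inhibition above a per-plate cutoff, the mean inhibition of test compounds on that plate plus 3 SD, cut at about 49% in these data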
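System: RD-HGA16 CHO cells with stable hTAAR1 and Gα16 | Probe or stimulus: EC80 β-phenethylamine stimulus | Dosing: 3 µM, single point | Times: Dye loading 75 min at 37 °C, then 30 min room temperature | Measured by: Fluo-8 calcium-sensitive fluorescence | Read-out basis: % inhibition of agonist calcium response | Replicates: n of 1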
CHO parental Ca – counter-screen: ATP calcium response change in parental CHO cells; parental CHO-K1, ATP-induced calcium, Fluo-8 fluorescence; inhibition, % at 5.6 µM; 330,000 compounds, 0.63% hits; AID 463079;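 active = inhibition above that plate's mean sample inhibition plus 3 SD, cut at about 26% in these data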
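Assay system – parental CHO cells · Reagent – ATP stimulus · Detection – intracellular calcium via Fluo-8 no-wash fluorescent dye · Evaluation – percent inhibition of ATP-evoked calcium rise, normalized to controls · Controls – ATP wells versus no-ATP DMSO wells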
A number is an active result; n = inactive; x = not tested or not shown.

SMILES | GPR7 antagonist | OX1R antag-1 | OX1R antag-2 | TAAR1 agonist | TAAR1 antagonist | CHO parental Ca
COc1ccccc1-c1cc2nc(NCCc3ccc(S(N)(=O)=O)cc3)ccn2n1 | x | x | x | n | 56 | x
NC(COCc1ccccc1)c1csc(Nc2ccc(C(=O)c3ccccc3)cc2)n1 (centres undefined) | x | x | x | 49.9 | n | x
CCc1ccc(-n2ccc(=O)c(C(=O)O)n2)cc1 | n | n | n | n | n | n
Cc1cccc(O)c1C | x | n | n | n | n | n
N#CC(C#N)=C1C=CC=CN1/C(=C\c1ccco1)C(=O)c1ccccc1 | 39 | n | n | n | n | n
CC1=[N+](C)c2c(ccc3cccnc23)C1(C)C | 28.1 | x | x | n | n | x
Cc1cccc(-c2cc(C(=O)NCc3ccccn3)c3ccccc3n2)c1 | n | n | n | n | 52.7 | n
Cc1nnc(N/N=C\c2ccc(-c3ccccc3[N+](=O)[O-])o2)n1N | n | 56.2 | n | n | n | n
O=C(Nc1ccc(Cl)c(Cl)c1)OCCNC(=O)c1cccc(Cl)c1 | n | n | n | n | n | 40
COc1ccc(NC(=O)c2ccccc2[N+](=O)[O-])cc1 | n | n | n | n | n | n
C#CCN(Cc1cccc(F)c1)C(=O)c1nnc2c3cc(F)ccc3n(S(=O)(=O)c3ccc(OC)cc3)c2n1 | x | x | x | n | n | x
CC1=NOC(=O)/C1=C\c1ccc(-c2ccc(Br)cc2)o1 | n | x | x | n | 67 | x
Cc1ccc(N/C(SCc2ccccc2C)=C(/C#N)C(=O)NCc2ccco2)cc1C | n | n | n | n | 64 | n
O=C(COc1ccccc1/C=C1\SC(=O)NC1=O)Nc1ccccc1 | n | 59 | n | n | n | n
COc1ccc(CN(CCc2ccccc2)Cc2ccccc2)cc1OC | n | 60 | n | n | n | n
C[C@@H]1CCCCO[C@H](CN(C)C(=O)C2CCCCC2)[C@@H](C)CN([C@H](C)CO)C(=O)c2cc(NS(=O)(=O)c3cccs3)ccc2O1 | x | x | x | n | n | x
O=C(C(=O)N1CCC(CNC(=O)C2COc3ccccc3O2)CC1)c1cc2ccccc2o1 (centres undefined) | x | x | x | n | n | x
CCCNC(=O)C1(C)CCCN(Cc2cccs2)C1 (centres undefined) | x | x | x | n | n | x
O=C(N/N=C/c1ccc(Cl)cc1)c1ccc2nc[nH]c2c1 | x | x | x | n | 53 | x
Cc1ccc(Nc2ncc3c(=O)[nH][nH]c(=O)c3n2)cc1 | x | x | x | n | n | x
Cc1cccc(NS(=O)(=O)c2ccc(C)c(C(=O)NCc3ccccn3)c2)c1 | x | x | x | n | n | x
CC(C)NC(=O)Nc1cccc2c1O[C@H](CN(C)C(=O)Nc1ccc(C(F)(F)F)cc1)[C@@H](C)CN([C@H](C)CO)C2=O | x | n | n | n | n | n
O=C(O)c1ccc(COc2ccc3ccccc3c2/C=C2/NC(=O)N(Cc3ccc(F)cc3)C2=O)cc1 | n | x | x | n | 56 | x
O=C(CCN1C(=O)/C(=C\c2ccccc2)SC1=S)NNC(=O)c1ccccc1O | n | 64 | n | n | n | n
CCOc1ccc(S(=O)(=O)Nc2nc3ccccc3nc2Cl)cc1 | n | n | n | n | n | n
SMILES | GPR7 antagonist | OX1R antag-1 | OX1R antag-2 | TAAR1 agonist | TAAR1 antagonist | CHO parental Ca
O=C(O)c1cnc(-c2ccccc2)nc1Sc1ccccc1Cl | n | 56 | n | n | n | n
Cc1ccc(S(=O)(=O)N2CC3C(=O)C[C@@H](c4ccccc4)N(S(=O)(=O)c4ccccc4Cl)C3CC2c2ccccc2)cc1 (some centres undefined) | x | x | x | n | n | x
COC(=O)[C@]12C[C@H](CC(=O)N3CCN(C(=O)c4ccco4)CC3)C(=O)N(CCC3=CCCCC3)C1=C[C@H](C(C)(C)C)O[C@@H]2C | x | x | x | n | n | x
CC(C)(C)NC(=O)NC(=O)COC(=O)CNC(=O)c1cc(Cl)cc([N+](=O)[O-])c1 | n | n | n | n | n | n
CCCN1C(=O)c2[nH]nc(-c3ccccc3)c2C1c1ccc(Br)cc1 (centres undefined) | x | x | x | n | n | x
N#Cc1c(-c2ccccc2)nc(SCC(=O)N2c3ccccc3Sc3ccccc32)[nH]c1=O | n | 76 | n | n | n | n
CCN=C(Nc1ccc2c(c1)OCO2)SC1CC(=O)N(c2ccc(OC)cc2)C1=O (centres undefined) | n | n | n | n | 50.4 | n
Cc1ccc(NS(=O)(=O)c2ccc(C(=O)NCC3CCCO3)cc2)cc1 (centres undefined) | n | n | n | 39.6 | n | n
COc1ccc(-c2cccc3c4c([nH]c23)[C@@H]2C[C@H]3[C@@H](C(=O)N2CC4)[C@H](C)ON3C)cc1 | x | x | x | n | n | x
COc1ccc(OC)c(N/C(C)=C/C(=O)c2ccncc2)c1 | n | n | n | n | n | n
CCCCNc1c(-c2cccc(-c3ccc(OC)cc3)c2)nc2ccc(C)cn12 | x | n | 46.5 | n | 81.2 | 73.8
CSc1nc2c(=O)[nH]cnc2s1 | x | x | x | n | n | x
Cc1ccc2nc(SCc3nc4c(cnn4-c4ccccc4)c(=O)[nH]3)[nH]c2c1 | n | 90 | 80 | n | n | 39
Cn1c2ccsc2c2ncn(Cc3ccccc3F)c(=O)c21 | x | 42 | n | n | n | n
CC1(C)C(/C=C/C=C/C=C/C=C2\N(CCCCS(=O)(=O)O)c3ccc4ccccc4c3C2(C)C)=[N+](CCCCS(=O)(=O)[O-])c2ccc3ccccc3c21 | x | n | n | x | x | n
COc1ccccc1C(=O)C1Nc2ccccc2-c2nnc(SC)nc2O1 (centres undefined) | n | 50.2 | n | n | n | n
Cc1ccc(NC(=O)CC(C)CC(=O)NCc2ccccc2)cc1Cl (centres undefined) | n | n | n | n | n | n
O=c1nccc(N/N=C/c2ccccc2O)[nH]1 | n | x | x | 38 | n | x
N#Cc1nc(-c2ccc(Cl)cc2)oc1NCc1ccco1 | n | n | n | n | n | 44.2
Cc1cn(CC(=O)NCC(c2ccccc2)c2ccccc2)c(=O)[nH]c1=O | x | x | x | n | n | x
COc1ccc(NC(=O)CN(C)C(=O)CCNC(=O)Nc2ccccc2)cc1 | x | x | x | n | n | x
CC(C)c1onc(C(=O)N2CCCCCC2)c1[N+](=O)[O-] | n | n | n | n | n | n
CCOC(=O)C1=C(COC(=O)c2ccc([N+](=O)[O-])o2)NC(=O)NC1C (centres undefined) | x | 29.9 | n | n | n | n
O=C(NCc1nnc(SCC(=O)N2CCCc3ccccc32)n1-c1ccccc1)c1cccc2ccccc12 | n | n | n | n | 50 | n
N#Cc1ccccc1COC(=O)CCN=C1NS(=O)(=O)c2ccccc21 | x | n | n | n | n | n
SMILES | GPR7 antagonist | OX1R antag-1 | OX1R antag-2 | TAAR1 agonist | TAAR1 antagonist | CHO parental Ca
COc1cc(C(=O)NC2CCCCN(C)C2=O)cc(OC)c1OC (centres undefined) | x | x | x | n | n | x
COc1cccc2cc(-c3cn4cccc(C)c4n3)c(=O)oc12 | n | n | n | n | n | n
COc1cccc2c1C(=O)c1c(O)c3c(c(O)c1C2=O)C[C@@](O)(C(=O)CO)C[C@@H]3O[C@H]1C[C@H](N)[C@H](O)[C@H](C)O1 | n | 44 | n | n | n | n
CCCCN(Cc1ccco1)C(=O)C1CCCN(c2ncnc3c2nc2n3CCCCC2)C1 (centres undefined) | n | 40 | n | n | n | n
CCOC(=O)c1cccc(NC(=O)CCS(=O)(=O)c2cccs2)c1 | n | n | n | n | n | n
N#C/C(=N\Nc1ccc(F)cc1)C(=O)C1CC1 | n | n | n | n | n | n
